Data: ChEMBL document CHEMBL1136151, “Suzuki cross-coupling approaches to the synthesis of bioactive 3-substituted and 5-substituted-4-methoxy-6-methyl-2-pyrones” (Bioorg Med Chem Lett, 2003)

Assays:
Aspergillus niger [1] = assay: Percent growth of Aspergillus niger after 7 days of incubation; type: functional; parameters: concentration or dose not given beside the values
In short: (§1)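 Fungal plate assay: pyrone dissolved in absolute EtOH at 10mg/mL and pipetted 2 cm offset from the centre of the plate containing the organism. EtOH alone served as control. Growth is recorded as percentage of the organism after 72 h and after 7 days of incubation.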

Aspergillus niger [2] = assay: Percent growth of Aspergillus niger after 72 hours of incubation; type: functional; parameters: concentration or dose not given beside the values; in short: as §1
Bacillus subtilis = assay: Antimicrobial activity against Bacillus subtilis was determined after 96 hours of incubation; type: functional
In short: (§2)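 Disk diffusion: cellulose disks loaded with test compound and placed on bacterial plates, with an EtOH control disk. Incubation 96 h. Read-out is the radius (mm) of the inhibition zone.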

Botrytis cinerea [3] = assay: Percent growth of Botrytis cinerea after 7 days of incubation; type: functional; parameters: concentration or dose not given beside the values; in short: as §1
Botrytis cinerea [4] = assay: Percent growth of Botrytis cinerea after 72 hours of incubation; type: functional; parameters: concentration or dose not given beside the values; in short: as §1
Candida albicans = assay: Antimicrobial activity against Candida albicans was determined after 48 hours of incubation; type: functional
In short: (§3)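 Disk diffusion on yeast plates: cellulose disks carrying test compound, with an EtOH control. Incubation 48 h. The inhibition zone radius is recorded in mm.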

Fusarium oxysporum [5] = assay: Percent growth of Fusarium oxysporum after 7 days of incubation; type: functional; parameters: concentration or dose not given beside the values; in short: as §1
Fusarium oxysporum [6] = assay: Percent growth of Fusarium oxysporum after 72 hours of incubation; type: functional; parameters: concentration or dose not given beside the values; in short: as §1
Escherichia coli = assay: Antimicrobial activity against Escherichia coli was determined after 96 hours of incubation; type: functional; in short: as §2
[7] = system: Globisporangium mamillatum; assay: Percent growth of Pythium mammillatum after 7 days of incubation; type: functional; parameters: concentration or dose not given beside the values; in short: as §1
[8] = system: Globisporangium mamillatum; assay: Percent growth of Pythium mammillatum after 72 hours of incubation; type: functional; parameters: concentration or dose not given beside the values; in short: as §1
Globisporangium ultimum [9] = assay: Percent growth of Pythium ultimum after 7 days of incubation; type: functional; parameters: concentration or dose not given beside the values; in short: as §1
Globisporangium ultimum [10] = assay: Percent growth of Pythium ultimum after 72 hours of incubation; type: functional; parameters: concentration or dose not given beside the values; in short: as §1
[11] = system: Schizosaccharomyces pombe; assay: Antimicrobial activity against Schizosaccharomyces pombe was determined after 48 hours of incubation; type: functional; in short: as §3
Saccharomyces cerevisiae = assay: Antimicrobial activity against Saccharomyces cerevisiae was determined after 48 hours of incubation; type: functional; in short: as §3
Thanatephorus cucumeris [12] = assay: Percent growth of Rhizoctonia solani after 7 days of incubation; type: functional; parameters: concentration or dose not given beside the values; in short: as §1
Thanatephorus cucumeris [13] = assay: Percent growth of Rhizoctonia solani after 72 hours of incubation; type: functional; parameters: concentration or dose not given beside the values; in short: as §1
Staphylococcus aureus = assay: Antimicrobial activity against Staphylococcus aureus was determined after 96 hours of incubation; type: functional; in short: as §2
[14] = system: Globisporangium mamillatum; assay: Percent growth of Pythium mammillatum after 7 days of incubation; NT=Not tested; type: functional; in short: as §1
A2780 = assay: In vitro growth inhibitory activity against A2780 human ovarium carcinoma cell line was determined; type: functional, cell-based
In short: (§4)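 Cell growth inhibition measured in cultured tumour cells by MTT assay. IC50 derived from the growth inhibition.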

K562 = assay: In vitro growth inhibitory activity against K562 human chronic myelogenous leukemia cell line was determined; type: functional, cell-based; in short: as §4

Structure (SMILES)	Growth (Aspergillus niger [1]) [%]	Growth (Aspergillus niger [2]) [%]	Activity (Bacillus subtilis) [mm]	Growth (Botrytis cinerea [3]) [%]	Growth (Botrytis cinerea [4]) [%]	Activity (Candida albicans) [mm]	Growth (Fusarium oxysporum [5]) [%]	Growth (Fusarium oxysporum [6]) [%]	Activity (Escherichia coli) [mm]	Growth [7] [%]	Growth [8] [%]	Growth (Globisporangium ultimum [9]) [%]	Growth (Globisporangium ultimum [10]) [%]	Activity [11] [mm]	Activity (Saccharomyces cerevisiae) [mm]	Growth (Thanatephorus cucumeris [12]) [%]	Growth (Thanatephorus cucumeris [13]) [%]	Activity (Staphylococcus aureus) [mm]	Growth [14] [%]	IC50 (A2780) [µM]	further results
CCCCC/C=C/c1cc(C)oc(=O)c1	94	89	18	100	45	21	24	2	18	93	31	100	95	34	0	100	38	17			
CCC/C=C/c1c(OC)cc(=O)oc1C	90	82	16	100	39	11	35	8	17		43	100	100	20	10	100	50	0	100		
CCCCCC/C=C/c1c(OC)cc(C)oc1=O	95	89	18	100	60	0	60	11	0	100	25	100	100	0	0	100	53	0		30.3	IC50 (K562): 30.1 µM
CCCC/C=C/c1cc(C)oc(=O)c1	95	92	18	100	44	24	25	2	18	100	30	100	96	40	0	100	36	0			
CCCCCC/C=C/c1c(OC)cc(=O)oc1C	93	90	16	94	29	18	46	10	14		22	100	100	22	0	100	40	16	90	26.9	IC50 (K562): 33.3 µM
COc1cc(=O)oc(C)c1-c1ccc(C)cc1	>95	>90	8	100	49	0	54	10	6					20	0	100	61	0	100		
